Series [1] concerns the target PSMA (Homo sapiens, UniProt Q04609). In words: NAALADase assay. Type of series: biochemical.
Series [2] can be described thus: Electronic / fluorescence properties. Type of series: physicochemical. The method in brief:
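Test compound (Re tricarbonyl complex) dissolved in ethylene glycol, measured under air or after argon purging. […] Lifetime was measured by a frequency-domain method with 370 nm LED excitation and 540–600 nm bandpass collection. Quantum yield was obtained by the optically dilute method against aerated aqueous [Ru(bpy)3]Cl2 (φ = 0.028, excitation 455 nm).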

Series [3] relates to PSMA+ PC3 PIP cells. The series can be described thus: In vitro fluorescence microscopy in PC3 PIP and PC3 flu cells. The conditions noted are these: excitation 494 nm, emission 628 nm. Type of series: cell-based, human. A digest of the protocol:
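PC3 PIP and PC3 flu cells (10000 per well) were attached overnight at 37 °C in 5% CO2. […] Wells were washed with warm medium for 30 s, mounted, dried 20 min, held overnight at 4 °C, then imaged.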

The mark [4] stands for this setting: LNCaP cell extracts, Cheng–Prusoff conversion.

Like-named read-outs stand apart in the source and are kept apart here.

PSMA, sequence (Q04609 whole entry): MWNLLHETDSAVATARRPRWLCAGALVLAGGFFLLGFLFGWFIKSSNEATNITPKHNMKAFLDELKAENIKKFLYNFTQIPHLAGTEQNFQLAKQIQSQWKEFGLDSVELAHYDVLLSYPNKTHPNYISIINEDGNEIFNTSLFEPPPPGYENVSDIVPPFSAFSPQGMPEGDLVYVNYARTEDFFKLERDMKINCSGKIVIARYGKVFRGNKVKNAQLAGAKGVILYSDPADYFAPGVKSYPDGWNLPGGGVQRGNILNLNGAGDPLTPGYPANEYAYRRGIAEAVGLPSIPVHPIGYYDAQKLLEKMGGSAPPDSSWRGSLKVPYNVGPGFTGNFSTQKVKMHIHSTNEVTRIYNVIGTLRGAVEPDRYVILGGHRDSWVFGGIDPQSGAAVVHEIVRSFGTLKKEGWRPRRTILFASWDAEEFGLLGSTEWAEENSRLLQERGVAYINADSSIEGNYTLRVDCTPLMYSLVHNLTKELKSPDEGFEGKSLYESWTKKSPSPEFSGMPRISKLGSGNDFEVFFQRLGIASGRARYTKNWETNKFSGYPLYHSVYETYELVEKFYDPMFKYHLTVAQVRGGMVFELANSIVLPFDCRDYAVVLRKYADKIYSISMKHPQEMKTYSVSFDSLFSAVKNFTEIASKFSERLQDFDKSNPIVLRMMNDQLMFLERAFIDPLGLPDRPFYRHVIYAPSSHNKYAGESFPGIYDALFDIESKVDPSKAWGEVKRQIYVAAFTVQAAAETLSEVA

With `O=C(O)CCC(NC(=O)NC(CCCCNC(=O)CCCCCCC(=O)NC(CCCCN(Cc1ccccn1)Cc1ccccn1)C(=O)O)C(=O)O)C(=O)O` (centres unmarked) [Compound L1, 2-[3-(5-{7-[5-(Bis-pyridin-2-ylmethyl-amino)-1-carboxy-pentylcarbamoyl]-heptanoylamino}-1-carboxy-pentyl)-ureido]-pentanedioic Acid], in series [1], the Ki (commonly the dissociation constant of the complex between target and ligand, obtained from inhibition or displacement) stood at 15.2 nM.
In turn, `O=C(O)CCC(NC(=O)NC(CCCCNC(=O)CCCCCCC(=O)NC(CCCCN(Cc1ccc2ccccc2n1)Cc1ccc2ccccc2n1)C(=O)O)C(=O)O)C(=O)O` (centres unmarked) [Compound L2, 2-[3-(5-{7-[5-(Bis-quinolin-2-ylmethyl-amino)-1-carboxy-pentylcarbamoyl]-heptanoylamino}-1-carboxy-pentyl)-ureido]-pentanedioic acid] showed a Ki in series [1] (setting [4]) of 0.17 nM.
With `O=C(O)CCC(NC(=O)NC(CCCCNC(=O)CCCCCCCN(Cc1ccccn1)Cc1ccccn1)C(=O)O)C(=O)O` (centres unmarked) [Compound L5, 2-(3-{5-[8-(Bis-pyridin-2-ylmethyl-amino)-octanoylamino]-1-carboxy-pentyl}-ureido)-pentanedioic Acid], the “PSMA inhibitory activity (in words)” value in series [1] is reported as “low nanomolar”.
For the molecule `O=C(O)CCC(NC(=O)NC(CCCCNC(=O)CCCCCCC(=O)NC(CCCCN(Cc1ccccn1)Cc1ccccn1)C(=O)O)C(=O)O)C(=O)O.[Br-].[C-]#[O+].[C-]#[O+].[C-]#[O+].[Re+]` (stereo not drawn) [ReL1, Tricarbonyl (2-[3-(5-{7-[5-(bis-pyridin-2-ylmethyl-amino)-1-carboxy-pentylcarbamoyl]-heptanoylamino}-1-carboxy-pentyl)-ureido]-pentanedioic acid) rhenium bromide], in series [1] (setting [4]), the affinity, expressed as Ki, was 10.8 nM.
`O=C(O)CCC(NC(=O)NC(CCCCNC(=O)CCCCCCC(=O)NC(CCCCN(Cc1ccc2ccccc2n1)Cc1ccc2ccccc2n1)C(=O)O)C(=O)O)C(=O)O.[Br-].[C-]#[O+].[C-]#[O+].[C-]#[O+].[Re+]` (stereo not drawn) [ReL2, Tricarbonyl(2-[3-(5-{7-[5-(bis-quinolin-2-ylmethyl-amino)-1-carboxy-pentylcarbamoyl]-heptanoylamino}-1-carboxy-pentyl)-ureido]-pentanedioic acid) rhenium bromide]: the extinction coefficient in series [2] (at 321 nm) worked out at 17200 M⁻¹. In series [2] (electronic spectrum), this molecule showed an absorbance maximum of 321 nm. In series [2] (ethylene glycol under argon), this molecule gave a fluorescence quantum yield of 0.018. This molecule also gave a fluorescence emission in series [2] (excitation at 321 nm) of 550 nm. This molecule also had a fluorescence lifetime in series [2] (λem = 550 nm, ethylene glycol under argon) of 11.8 μs. In series [1] (setting [4]), this molecule yielded a Ki of 0.5 nM. Also, the “PSMA inhibitory activity, fold higher than ReL1” value in series [1] (relative to ReL1) is 20 fold. Also, in series [3], the “fluorescent signal in live cells (internalization)” value was “weak but observable fluorescent signal”.
As to `O=C(O)CCC(NC(=O)NC(CCCCNC(=O)CCCCCCC(=O)NCCCCC(C(=O)O)N(Cc1ccccn1)Cc1ccccn1)C(=O)O)C(=O)O.[Br-].[C-]#[O+].[C-]#[O+].[C-]#[O+].[Re+]` (stereo not drawn) [ReL3, Tricarbonyl(2-[3-(5-{7-[5-(bis-pyridin-2-ylmethyl-amino)-5-carboxy-pentylcarbamoyl]-heptanoylamino}-1-carboxy-pentyl)-ureido]-pentanedioic acid)rehenium bromide], the Ki in series [1] (setting [4]) stood at 10.3 nM.
Molecule `O=C(O)CCC(NC(=O)NC(CCCCNC(=O)CCCCCCCN(Cc1ccccn1)Cc1ccccn1)C(=O)O)C(=O)O.[Br-].[C-]#[O+].[C-]#[O+].[C-]#[O+].[Re+]` (stereo not drawn) [ReL5, Tricarbonyl(2-(3-{5-[8-(bis-pyridin-2-ylmethyl-amino)-octanoylamino]-1-carboxy-pentyl}-ureido)-pentanedioic acid)rhenium bromide] showed a Ki in series [1] (setting [4]) of 0.91 nM.
`O=C(O)CCC(NC(=O)NC(CCCCN(Cc1ccccn1)Cc1ccccn1)C(=O)O)C(=O)O.[Br-].[C-]#[O+].[C-]#[O+].[C-]#[O+].[Re+]` (stereo not drawn) [ReL6, Tricarbonyl(2-{3-[5-(bis-pyridin-2-ylmethyl-amino)-1-carboxy-pentyl]-ureido}-pentanedioic acid)rhenium bromide]: the “PSMA inhibitory activity (in words)” value in series [1] is reported as “very low PSMA inhibitory activity, the lowest in the entire series”. Moreover, in series [1] (setting [4]), affinity was put at a Ki of 200 nM.
Regarding `O=C(O)CCC(NC(=O)NC(CCCCNC(=O)CCCCCCC(=O)NCCCCCCN(Cc1ccccn1)Cc1ccccn1)C(=O)O)C(=O)O.[Br-].[C-]#[O+].[C-]#[O+].[C-]#[O+].[Re+]` (stereo not drawn) [ReL7, Tricarbonyl(2-[3-(5-{7-[6-(Bis-pyridin-2-ylmethyl-amino)-hexylcarbamoyl]-heptanoylamino}-1-carboxy-pentyl)-ureido]-pentanedioic acid)rhenium bromide], the Ki in series [1] (setting [4]) stood at 2.06 nM.
